We go through 13 molecules from ChEMBL document CHEMBL2417412, “Design, synthesis, and structure-activity relationships of dihydrofuran-2-one and dihydropyrrol-2-one derivatives as novel benzoxazin-3-one-based mineralocorticoid receptor antagonists” (Bioorg Med Chem, 2013).

One experiment concerns the target T1, Androgen receptor (Homo sapiens, UniProt P10275).
T1 sequence (P10275 whole entry): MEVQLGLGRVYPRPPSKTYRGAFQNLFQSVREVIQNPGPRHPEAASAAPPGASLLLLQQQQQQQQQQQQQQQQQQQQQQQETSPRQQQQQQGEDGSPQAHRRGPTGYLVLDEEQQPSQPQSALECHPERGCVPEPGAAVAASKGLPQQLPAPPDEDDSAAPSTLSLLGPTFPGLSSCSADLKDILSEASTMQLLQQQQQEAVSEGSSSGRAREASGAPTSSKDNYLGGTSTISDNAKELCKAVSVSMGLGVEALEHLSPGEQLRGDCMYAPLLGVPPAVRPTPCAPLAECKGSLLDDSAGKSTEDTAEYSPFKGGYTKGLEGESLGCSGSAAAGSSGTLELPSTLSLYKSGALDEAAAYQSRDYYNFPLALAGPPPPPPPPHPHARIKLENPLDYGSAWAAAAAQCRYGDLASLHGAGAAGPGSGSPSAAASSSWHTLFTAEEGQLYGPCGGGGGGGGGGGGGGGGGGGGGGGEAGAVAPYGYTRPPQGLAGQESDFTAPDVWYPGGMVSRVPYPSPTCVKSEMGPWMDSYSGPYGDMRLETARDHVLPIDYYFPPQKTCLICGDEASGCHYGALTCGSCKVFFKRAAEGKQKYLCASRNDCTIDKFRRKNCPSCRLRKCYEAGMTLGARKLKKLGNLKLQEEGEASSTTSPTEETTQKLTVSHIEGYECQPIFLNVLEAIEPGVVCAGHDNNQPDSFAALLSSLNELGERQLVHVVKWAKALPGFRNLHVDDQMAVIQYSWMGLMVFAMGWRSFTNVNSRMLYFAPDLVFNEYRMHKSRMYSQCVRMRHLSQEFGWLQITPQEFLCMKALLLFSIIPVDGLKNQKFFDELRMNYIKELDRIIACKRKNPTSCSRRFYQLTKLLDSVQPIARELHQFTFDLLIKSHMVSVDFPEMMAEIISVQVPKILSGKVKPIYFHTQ
The experiment is described as follows: Displacement of [3H]-Testosterone from human AR expressed in 293 cells after 16 hrs by scintillation counting. In kind it is cell-based, HEK293. A digest of the protocol: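 These followed the MR cytosolic binding protocol (transfected 293 cells, TEGM buffer pH 7.2, 16 h at 4 °C, charcoal separation, scintillation counting of supernatant). The ligand was [3H]-dexamethasone for GR and [3H]-testosterone for AR. Concentrations were run in duplicate; IC50 taken as the mean of duplicate experiments from concentration-response curves.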
Background: Loss of bound radioactivity is the signal in a displacement assay; it reports binding, not function.

For a further experiment, the target named is T2, Progesterone receptor (Homo sapiens, UniProt P06401).
T2 sequence (P06401 whole entry): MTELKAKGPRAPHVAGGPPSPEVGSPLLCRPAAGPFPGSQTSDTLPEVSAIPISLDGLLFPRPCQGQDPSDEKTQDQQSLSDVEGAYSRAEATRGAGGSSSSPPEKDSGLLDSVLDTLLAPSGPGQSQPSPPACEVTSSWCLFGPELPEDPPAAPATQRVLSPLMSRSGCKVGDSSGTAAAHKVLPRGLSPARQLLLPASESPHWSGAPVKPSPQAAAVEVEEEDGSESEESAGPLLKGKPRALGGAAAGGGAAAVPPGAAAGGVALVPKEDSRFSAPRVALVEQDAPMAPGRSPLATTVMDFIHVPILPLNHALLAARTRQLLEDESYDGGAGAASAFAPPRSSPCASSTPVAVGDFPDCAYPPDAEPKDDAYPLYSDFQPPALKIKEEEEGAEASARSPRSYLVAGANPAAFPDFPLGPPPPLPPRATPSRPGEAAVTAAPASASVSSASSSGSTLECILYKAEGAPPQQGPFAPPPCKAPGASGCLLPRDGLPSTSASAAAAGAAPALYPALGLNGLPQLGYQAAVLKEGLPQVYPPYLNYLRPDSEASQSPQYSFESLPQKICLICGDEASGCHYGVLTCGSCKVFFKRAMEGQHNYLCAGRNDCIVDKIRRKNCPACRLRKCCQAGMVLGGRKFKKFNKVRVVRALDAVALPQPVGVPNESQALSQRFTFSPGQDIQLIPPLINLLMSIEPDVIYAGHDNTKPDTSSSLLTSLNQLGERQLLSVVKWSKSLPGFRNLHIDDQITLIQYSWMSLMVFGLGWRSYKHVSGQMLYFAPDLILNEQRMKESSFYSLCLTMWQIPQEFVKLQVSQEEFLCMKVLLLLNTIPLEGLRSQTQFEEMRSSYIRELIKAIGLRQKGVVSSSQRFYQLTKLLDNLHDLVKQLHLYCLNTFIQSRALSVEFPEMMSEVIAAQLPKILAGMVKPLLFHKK
The experiment is described as follows: Displacement of [3H]-Progesterone from human PR expressed in 293 cells after 16 hrs by scintillation counting. Type of experiment: cell-based, HEK293. A digest of the protocol:
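The PR assay ran like the MR cytosolic binding assay from transfected 293 cells, with 5 nM [3H]-progesterone as ligand. Incubation was 16 h at 4 °C in TEGM buffer pH 7.2, followed by dextran/gelatin-charcoal removal of free label and scintillation counting of the supernatant. Concentrations were run in duplicate; IC50 taken as the mean of duplicate experiments from concentration-response curves.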

A further experiment relates to HEK293. The experiment is described as follows: Selectivity ratio of IC50 for human GR expressed in 293 cells to IC50 for human MR expressed in 293 cells. In kind it is cell-based.

As a reminder, the IC50 is the concentration at which inhibition is half-maximal. The low end stands for greater potency in that assay, the high end for weaker potency in that assay. Turning to `CC1C(c2ccc3c(c2)NC(=O)CO3)=C(c2ccc(F)cc2)C(=O)N1C1CC1` (configuration not stated), the IC50 at Androgen receptor was over 10 µM; on Progesterone receptor, 0.4 µM.
For `Cc1cc(F)ccc1C1=C(c2ccc3c(c2)NC(=O)CO3)COC1=O`, in that order: over 10 µM and 1.8 µM.
Take `O=C1COc2ccc(C3=C(c4ccc(F)cc4)C(=O)OC3)cc2N1`: the IC50 on Androgen receptor and at Progesterone receptor was over 10 µM in each case.
Consider `CC1(C)OC(=O)C(c2ccc(F)cc2)=C1c1ccc2c(c1)NC(=O)CO2`, for which the IC50 is over 10 µM on Androgen receptor and 1 µM at Progesterone receptor.
For `CC1NC(=O)C(c2ccc(F)cc2)=C1c1cc(F)c2c(c1)NC(=O)CO2` (configuration not stated), in that order: over 10 µM and 3.2 µM.
Regarding `Cc1cc(C2=C(c3ccc(F)cc3)C(=O)NC2C)cc2c1OCC(=O)N2` (configuration not stated), the IC50 on Androgen receptor and on Progesterone receptor was over 10 µM each time. Further, the Ratio IC50 in the experiment with HEK293 stood at 100.
For `CC1NC(=O)C(c2ccc(F)cc2)=C1c1cc(Cl)c2c(c1)NC(=O)CO2` (configuration not stated), the IC50 on Androgen receptor was over 10 µM; on Progesterone receptor, 1.6 µM.
On to `CC1NC(=O)C(c2ccc(F)cc2)=C1c1ccc2c(c1)NC(=O)CO2` (configuration not stated), for which the figures for the concentration for half-maximal inhibition (IC50) on Androgen receptor and on Progesterone receptor were over 10 µM and 5.6 µM, respectively.
Consider `CC1(F)OC(=O)C(c2ccc(F)cc2)=C1c1ccc2c(c1)NC(=O)CO2` (configuration not stated), for which the IC50 at Androgen receptor was over 10 µM; on Progesterone receptor, 5 µM.
The like results for `CC1C(c2ccc3c(c2)NC(=O)CO3)=C(c2ccc(F)cc2)C(=O)N1C` (configuration not stated) were, in that order, over 10 µM and 0.061 µM.
The like results for `CC1C(c2ccc3c(c2)NC(=O)CO3)=C(c2ccc(F)cc2)C(=O)N1CCO` (configuration not stated) were, in that order, over 10 µM and over 10 µM.
The like results for `CCC1OC(=O)C(c2ccc(F)cc2)=C1c1ccc2c(c1)NC(=O)CO2` (configuration not stated) were, in that order, over 10 µM and 2.2 µM.
In the case of `CCN1C(=O)C(c2ccc(F)cc2)=C(c2ccc3c(c2)NC(=O)CO3)C1C` (configuration not stated), the IC50 is over 10 µM on Androgen receptor and 0.77 µM at Progesterone receptor.
